Source: ChEMBL document CHEMBL1158507, “Development of substituted 6-[4-fluoro-3-(piperazin-1-ylcarbonyl)benzyl]-4,5-dimethylpyridazin-3(2H)-ones as potent poly(ADP-ribose) polymerase-1 (PARP-1) inhibitors active in BRCA deficient cells” (Bioorg Med Chem Lett, 2010)
Calls of active or inactive are those of the source. No cut-off for these calls is given here.

What was measured:
[1] = Drug excretion in iv dosed rat bile after 72 hrs; format: ADME, organism-based; settings: read-out: Activity
[2] = Intrinsic clearance in human liver microsomes; format: ADME, Microsome
HeLa [3] = test: Antiproliferative activity against BRCA1 expressing human HeLa cells; format: functional
Summary of the method: (§1)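 Antiproliferation in HeLa cells, BRCA1-deficient and BRCA wild-type lines. Read-out is CC50 in nM. Values are means of at least two experiments.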

HeLa [4] = test: Antiproliferative activity against BRCA1 deficient human HeLa cells; format: functional; summary of the method: as §1
[5] = molecular target: Poly [ADP-ribose] polymerase 1 (Homo sapiens, UniProt P09874)
Poly [ADP-ribose] polymerase 1, sequence (P09874 whole entry): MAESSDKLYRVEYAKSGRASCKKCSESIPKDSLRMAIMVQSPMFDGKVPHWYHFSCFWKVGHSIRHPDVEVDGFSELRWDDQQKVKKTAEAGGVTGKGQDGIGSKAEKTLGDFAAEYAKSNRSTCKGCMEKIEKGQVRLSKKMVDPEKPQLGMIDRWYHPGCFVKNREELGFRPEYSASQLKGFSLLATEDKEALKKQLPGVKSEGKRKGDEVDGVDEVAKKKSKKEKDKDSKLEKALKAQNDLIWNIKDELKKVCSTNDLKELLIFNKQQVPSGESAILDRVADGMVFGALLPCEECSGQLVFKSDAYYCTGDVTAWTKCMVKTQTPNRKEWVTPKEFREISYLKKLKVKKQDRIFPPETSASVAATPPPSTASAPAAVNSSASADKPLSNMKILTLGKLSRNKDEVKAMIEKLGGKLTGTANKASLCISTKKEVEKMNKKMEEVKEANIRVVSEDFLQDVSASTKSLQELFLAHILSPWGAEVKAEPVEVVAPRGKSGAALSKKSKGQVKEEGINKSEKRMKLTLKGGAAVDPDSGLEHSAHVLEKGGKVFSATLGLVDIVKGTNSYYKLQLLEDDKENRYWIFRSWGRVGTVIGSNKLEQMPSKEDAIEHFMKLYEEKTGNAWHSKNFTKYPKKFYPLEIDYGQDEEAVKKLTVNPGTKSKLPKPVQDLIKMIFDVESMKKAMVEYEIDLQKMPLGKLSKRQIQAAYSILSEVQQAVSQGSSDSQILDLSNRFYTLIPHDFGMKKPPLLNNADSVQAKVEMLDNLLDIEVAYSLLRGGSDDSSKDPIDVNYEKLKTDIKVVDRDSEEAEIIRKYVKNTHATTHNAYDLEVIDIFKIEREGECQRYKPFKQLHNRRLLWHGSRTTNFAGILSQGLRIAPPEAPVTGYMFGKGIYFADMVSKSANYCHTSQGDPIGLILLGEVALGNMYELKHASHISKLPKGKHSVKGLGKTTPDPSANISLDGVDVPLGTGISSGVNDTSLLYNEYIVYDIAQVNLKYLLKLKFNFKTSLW

[6] = Intrinsic clearance in rat liver microsomes; format: ADME, Microsome
[7] = Drug excretion in iv dosed rat urine after 72 hrs; format: ADME, organism-based; settings: read-out: Activity
HeLa [8] = test: Selectivity for BRCA1 deficient human HeLa cells over BRCA1 expressing HeLa cells; format: functional
[9] = Clearance in rat; format: ADME, organism-based; settings: in vivo
[10] = Oral bioavailability in rat; format: ADME, organism-based; settings: in vivo
CYP3A4 = CYP3A4 (Homo sapiens, UniProt P08684); test: Inhibition of CYP3A4 at 10 uM; format: ADME
CYP3A4, sequence (P08684 whole entry): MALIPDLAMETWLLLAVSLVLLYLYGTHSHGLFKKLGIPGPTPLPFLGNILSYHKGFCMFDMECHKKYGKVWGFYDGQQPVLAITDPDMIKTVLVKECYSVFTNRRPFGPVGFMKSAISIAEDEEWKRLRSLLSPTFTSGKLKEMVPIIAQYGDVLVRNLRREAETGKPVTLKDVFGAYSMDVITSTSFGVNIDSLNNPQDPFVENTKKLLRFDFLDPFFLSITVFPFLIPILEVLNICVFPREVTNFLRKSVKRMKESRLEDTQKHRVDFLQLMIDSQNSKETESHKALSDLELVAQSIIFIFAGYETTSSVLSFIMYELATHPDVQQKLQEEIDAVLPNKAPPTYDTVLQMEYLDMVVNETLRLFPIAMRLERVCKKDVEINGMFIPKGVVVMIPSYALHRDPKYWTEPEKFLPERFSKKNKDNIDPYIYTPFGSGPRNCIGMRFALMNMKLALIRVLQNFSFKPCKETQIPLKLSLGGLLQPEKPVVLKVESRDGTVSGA

[11] = molecular target: Voltage-gated inwardly rectifying potassium channel KCNH2 (Homo sapiens, UniProt Q12809); test: Inhibition of human ERG
Voltage-gated inwardly rectifying potassium channel KCNH2, sequence (Q12809 whole entry): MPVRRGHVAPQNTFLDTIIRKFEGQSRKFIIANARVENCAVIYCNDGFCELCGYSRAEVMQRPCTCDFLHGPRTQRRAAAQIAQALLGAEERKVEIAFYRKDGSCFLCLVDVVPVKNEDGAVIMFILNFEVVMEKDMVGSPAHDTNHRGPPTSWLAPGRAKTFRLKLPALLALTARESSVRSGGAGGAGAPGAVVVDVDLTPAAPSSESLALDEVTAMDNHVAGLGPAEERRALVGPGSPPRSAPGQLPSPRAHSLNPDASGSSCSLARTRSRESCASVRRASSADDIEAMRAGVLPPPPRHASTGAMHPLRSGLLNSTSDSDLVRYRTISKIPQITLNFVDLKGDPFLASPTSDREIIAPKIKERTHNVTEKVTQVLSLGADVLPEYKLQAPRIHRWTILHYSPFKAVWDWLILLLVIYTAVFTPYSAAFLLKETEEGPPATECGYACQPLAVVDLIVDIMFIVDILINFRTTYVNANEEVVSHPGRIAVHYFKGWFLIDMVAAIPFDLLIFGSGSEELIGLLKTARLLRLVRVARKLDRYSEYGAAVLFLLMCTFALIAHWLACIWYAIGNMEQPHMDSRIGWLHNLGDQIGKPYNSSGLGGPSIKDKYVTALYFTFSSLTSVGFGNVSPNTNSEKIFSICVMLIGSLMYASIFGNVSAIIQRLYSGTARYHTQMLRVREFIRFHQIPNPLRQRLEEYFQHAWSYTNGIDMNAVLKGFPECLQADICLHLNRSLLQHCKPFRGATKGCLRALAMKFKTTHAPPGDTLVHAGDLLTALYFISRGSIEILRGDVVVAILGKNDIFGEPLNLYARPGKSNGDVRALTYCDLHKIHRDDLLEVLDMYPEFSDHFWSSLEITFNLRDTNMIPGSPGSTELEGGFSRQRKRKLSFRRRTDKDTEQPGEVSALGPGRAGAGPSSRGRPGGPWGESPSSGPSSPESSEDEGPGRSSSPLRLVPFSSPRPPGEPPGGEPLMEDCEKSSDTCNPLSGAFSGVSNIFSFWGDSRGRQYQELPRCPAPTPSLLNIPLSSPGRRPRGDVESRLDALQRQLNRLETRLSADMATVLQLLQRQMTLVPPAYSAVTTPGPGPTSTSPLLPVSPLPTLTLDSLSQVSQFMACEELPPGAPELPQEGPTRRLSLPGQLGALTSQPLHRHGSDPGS

[12] = Induction of CYP450 at 10 uM relative to refampicin; format: ADME
[13] = Volume of distribution at steady state in rat; format: ADME, organism-based; settings: in vivo, read-out: Vdss
[14] = Half life in rat; format: ADME, organism-based; settings: in vivo
[15] = Drug excretion in iv dosed rat urine after 24 hrs; format: ADME, organism-based; settings: read-out: Activity
CYP2D6 = CYP2D6 (Homo sapiens, UniProt P10635); test: Inhibition of CYP2D6 at 10 uM; format: ADME
CYP2D6, sequence (P10635 whole entry): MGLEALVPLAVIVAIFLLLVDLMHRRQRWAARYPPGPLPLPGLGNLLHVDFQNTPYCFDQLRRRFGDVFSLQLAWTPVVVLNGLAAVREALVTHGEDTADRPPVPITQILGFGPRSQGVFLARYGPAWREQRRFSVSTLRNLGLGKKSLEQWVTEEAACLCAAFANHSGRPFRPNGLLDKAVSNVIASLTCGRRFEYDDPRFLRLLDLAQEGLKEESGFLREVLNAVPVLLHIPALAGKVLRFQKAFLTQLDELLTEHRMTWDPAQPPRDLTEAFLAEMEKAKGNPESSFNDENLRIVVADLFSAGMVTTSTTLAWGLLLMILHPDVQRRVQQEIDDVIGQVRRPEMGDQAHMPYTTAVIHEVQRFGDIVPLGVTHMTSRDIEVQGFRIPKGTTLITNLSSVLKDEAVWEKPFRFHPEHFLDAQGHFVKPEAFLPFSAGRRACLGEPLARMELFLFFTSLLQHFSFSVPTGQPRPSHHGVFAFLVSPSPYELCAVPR

HeLa [16] = test: Antiproliferative activity against BRCA1 deficient human HeLa cells at 5 uM; format: functional, cell-based

Structure (SMILES)	CC50 (HeLa [3]) [µM]	CC50 (HeLa [4]) [µM]	IC50 [5] [µM]	other results
Cc1c(Cc2ccc(F)c(C(=O)N3CCN(C(=O)C4(C)CCCN4)CC3)c2)n[nH]c(=O)c1C (stereo not given)	> 5	0.09	0.0028	dose excreted at 72 h [1]: 3%; microsomal CLint [2]: < 1 µL/min/mg; microsomal CLint [6]: < 1 µL/min/mg; dose excreted at 72 h [7]: 82%; Ratio (HeLa [8]): 30; clearance [9]: 38 mL/min/kg; bioavailability [10]: < 3%
CNC(C)(C)C(=O)N1CCN(C(=O)c2cc(Cc3n[nH]c(=O)c(C)c3C)ccc2F)CC1	> 5	0.28	0.0037	microsomal CLint [2]: 10 µL/min/mg; microsomal CLint [6]: 7 µL/min/mg; clearance [9]: 64 mL/min/kg
Cc1c(Cc2ccc(F)c(C(=O)N3CCN(C(=O)[C@]4(Cc5ccc(F)cc5)CCCN4)CC3)c2)n[nH]c(=O)c1C	3.3	0.015	0.0025	–
Cc1c(Cc2ccc(F)c(C(=O)N3CCN(C(=O)C4(C)CCCCN4)CC3)c2)n[nH]c(=O)c1C (stereo not given)	> 20	2	0.012	–
Cc1c(Cc2ccc(F)c(C(=O)N3CCN(C(=O)C(C)(C)N(C)C)CC3)c2)n[nH]c(=O)c1C	> 2.5	0.36	0.0018	–
CCNC1(C(=O)N2CCN(C(=O)c3cc(Cc4n[nH]c(=O)c(C)c4C)ccc3F)CC2)CCCC1	4	0.091	0.0031	–
C=CCC1(C(=O)N2CCN(C(=O)c3cc(Cc4n[nH]c(=O)c(C)c4C)ccc3F)CC2)CCCN1 (stereo not given)	19	0.031	0.0018	–
Cc1c(Cc2ccc(F)c(C(=O)N3CCN(C(=O)[C@]4(C)CCCN4)CC3)c2)n[nH]c(=O)c1C	> 40	0.78	0.0038	–
Cc1c(Cc2ccc(F)c(C(=O)N3CCN(C(=O)C4(Cc5ccc(F)cc5)CCCN4)CC3)c2)n[nH]c(=O)c1C (stereo not given)	2.7	0.0091	0.0036	inhibition at 10 µM (CYP3A4): 73%
Cc1c(Cc2ccc(F)c(C(=O)N3CCN(C(=O)C4(NCC5CC5)CCC4)CC3)c2)n[nH]c(=O)c1C	0.45	0.024	0.0032	–
Cc1c(Cc2ccc(F)c(C(=O)N3CCC4(CCNC4)CC3)c2)n[nH]c(=O)c1C	> 5	> 5	0.0047	–
Cc1c(Cc2ccc(F)c(C(=O)N3CCC4(CCCN4C)CC3)c2)n[nH]c(=O)c1C	> 5	0.1	0.0045	–
CCN1CCCC12CCN(C(=O)c1cc(Cc3n[nH]c(=O)c(C)c3C)ccc1F)CC2	> 5	0.17	0.0097	–
Cc1c(Cc2ccc(F)c(C(=O)N3CCN(C(=O)C4(Cc5ccccc5)CCCN4)CC3)c2)n[nH]c(=O)c1C (stereo not given)	> 5	0.053	0.0033	–
Cc1c(Cc2ccc(F)c(C(=O)N3CCN(C(=O)C4(Nc5ccccc5)CCCC4)CC3)c2)n[nH]c(=O)c1C	0.87	0.13	0.0039	–
Cc1c(Cc2ccc(F)c(C(=O)N3CCN(C(=O)[C@@H]4CCCN4)CC3)c2)n[nH]c(=O)c1C	> 10	3	0.0031	–
Cc1c(Cc2ccc(F)c(C(=O)N3CCN(C(=O)[C@H]4CCCN4)CC3)c2)n[nH]c(=O)c1C	> 10	0.22	0.0027	–

Structure (SMILES)	CC50 (HeLa [3]) [µM]	CC50 (HeLa [4]) [µM]	IC50 [5] [µM]	other results
Cc1c(Cc2ccc(F)c(C(=O)N3CCN(C(=O)C4(N5CCCC5)CCCC4)CC3)c2)n[nH]c(=O)c1C	1.5	0.089	0.0027	–
CNC1(C(=O)N2CCN(C(=O)c3cc(Cc4n[nH]c(=O)c(C)c4C)ccc3F)CC2)CCCC1	> 5	0.081	0.0027	–
Cc1c(Cc2ccc(F)c(C(=O)N3CCN(C(=O)[C@@]4(C)CCCN4)CC3)c2)n[nH]c(=O)c1C	> 5	0.045	0.0013	Ratio (HeLa [8]): 100
CNC(C)(C)C(=O)N1CCN(C(=O)c2cc(Cc3c[nH]c(=O)c4cc(Cl)c(Cl)n34)ccc2F)CC1	> 5	0.053	0.002	IC50 [11]: 11 µM; inhibition at 10 µM (CYP3A4): 25%; microsomal CLint [6]: 122 µL/min/mg; Activity [12]: 14%; Ratio (HeLa [8]): >100; clearance [9]: > 200 mL/min/kg
Cc1c(Cc2ccc(F)c(C(=O)N3CCN(C(=O)C4(N(C)C)CC4)CC3)c2)n[nH]c(=O)c1C	7.7	0.35	0.0057	–
Cc1c(Cc2ccc(F)c(C(=O)N3CCN(C(=O)[C@@]4(Cc5ccc(F)cc5)CCCN4)CC3)c2)n[nH]c(=O)c1C	15	0.29	0.0042	–
CNC1(C(=O)N2CCN(C(=O)c3cc(Cc4n[nH]c(=O)c(C)c4C)ccc3F)CC2)CC1	> 5	0.24	–	–
Cc1c(Cc2ccc(F)c(C(=O)N3CCC4(CCN4)CC3)c2)n[nH]c(=O)c1C	> 5	> 5	0.0046	–
Cc1c(Cc2ccc(F)c(C(=O)N3CCC4(CCCN4)CC3)c2)n[nH]c(=O)c1C	> 5	0.049	0.0026	microsomal CLint [2]: < 1 µL/min/mg; Vd [13]: 6.7 L/kg; half-life [14]: 3.7 h; microsomal CLint [6]: < 1 µL/min/mg; dose excreted at 24 h [15]: 37%; clearance [9]: 57 mL/min/kg
O=C(c1cc(Cc2c[nH]c(=O)c3cc(Cl)c(Cl)n23)ccc1F)N1CCC2(CCCN2)CC1	> 5	0.048	0.0025	IC50 [11]: 12 µM; inhibition at 10 µM (CYP2D6): 35%; microsomal CLint [6]: 65 µL/min/mg; Ratio (HeLa [8]): >100; clearance [9]: 130 mL/min/kg
Cc1c(Cc2ccc(F)c(C(=O)N3CCN(C(=O)C4(NCC5CC5)CCCC4)CC3)c2)n[nH]c(=O)c1C	2.1	0.071	0.0024	–
Cc1c(Cc2ccc(F)c(C(=O)N3CCN(C(=O)C4(C)CCCO4)CC3)c2)n[nH]c(=O)c1C (stereo not given)	11	0.38	0.0028	–
Cc1c(Cc2ccc(F)c(C(=O)N3CCN(C(=O)C4CCNC4)CC3)c2)n[nH]c(=O)c1C (stereo not given)	> 5	> 5	0.0039	Activity (HeLa [16]): inactive
CCC1(C(=O)N2CCN(C(=O)c3cc(Cc4n[nH]c(=O)c(C)c4C)ccc3F)CC2)CCCN1 (stereo not given)	16	0.024	0.0038	microsomal CLint [2]: 13 µL/min/mg; microsomal CLint [6]: 6 µL/min/mg; bioavailability [10]: < 3%
Cc1c(Cc2ccc(F)c(C(=O)N3CCN(C(=O)[C@@]4(C)CCN4)CC3)c2)n[nH]c(=O)c1C	> 40	0.078	0.0031	microsomal CLint [2]: 3 µL/min/mg; microsomal CLint [6]: < 1 µL/min/mg; dose excreted at 24 h [15]: 11%; bioavailability [10]: < 3%
Cc1c(Cc2ccc(F)c(C(=O)N3CCN(C(=O)C4(NCC5CC5)CCCCC4)CC3)c2)n[nH]c(=O)c1C	1.9	0.17	0.0035	–
